≈ marks a conversion by molar mass, not a printed value.
How the values were obtained:
Klebsiella pneumoniae [1] = test: Antibacterial activity against Klebsiella pneumoniae ATCC 13443 assessed as growth inhibition; type: functional
Pseudomonas aeruginosa [2] = test: Antibacterial activity against Pseudomonas aeruginosa ATCC 27853 assessed as growth inhibition incubated for 18 hrs by broth dilution method; type: functional; details: ATCC 27853, 18 h
Outline: (§1)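 Broth microdilution following CA-SFM recommendations. Inoculum was 10^5 CFU in Mueller-Hinton broth with two-fold serial drug dilutions. Plates were incubated 18 h at 37 °C. MIC was the lowest concentration giving complete inhibition of visible growth. Values are means, n = 3.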

Escherichia coli = test: Antibacterial activity against Escherichia coli ATCC 25922 assessed as growth inhibition incubated for 18 hrs by broth dilution method; type: functional; details: ATCC 25922, 18 h; outline: as §1
Acinetobacter baumannii [3] = test: Antibacterial activity against Acinetobacter baumannii AYE assessed as growth inhibition; type: functional
Klebsiella pneumoniae [4] = test: Antibacterial activity against Klebsiella pneumoniae ATCC 700603 assessed as growth inhibition incubated for 18 hrs by resazurin dye based assay; type: functional; details: Klebsiella pneumoniae, 700603, 18 h
Outline: (§2)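 Overnight cultures were diluted 40-fold in MHB and grown 1.5–2 h at 37 °C to mid-log phase. Cells were added at 5×10^5 CFU/mL final to two-fold compound dilutions (0.008–32 μg/mL final), in duplicate, for 18 h at 37 °C. Resazurin (0.001% final) was added for 2 h and MIC read by eye. Means, n = 2.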

Acinetobacter baumannii [5] = test: Antibacterial activity against Acinetobacter baumannii ATCC 19606 assessed as growth inhibition incubated for 18 hrs by resazurin dye based assay; type: functional; details: ATCC 19606 = CIP 70.34 = JCM 6841, 18 h; outline: as §2
[6] = Hemolytic activity against Sprague-Dawley rat RBC assessed as release of hemoglobin at 50 uM incubated for 1 hr relative to control; type: ADME, cell-based, Erythrocyte; details: red blood cells (erythrocytes), read-out: Activity
Outline: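 Fresh Sprague-Dawley rat erythrocytes were washed in saline and resuspended at 2% v/v. Cells were incubated with compound in DMSO/PBS for 1 h at 37 °C, then centrifuged at 200 g, and supernatant absorbance read at 540 nm. Results were normalised to DMSO/PBS (0%) and 0.1% Triton X-100 (100%). Single-point testing used 50 μM; HC50 came from 10-point curves. Means of three experiments.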

Cryptococcus neoformans = test: Antifungal activity against Cryptococcus neoformans ATCC 208821 assessed as growth inhibition incubated for 36 hrs by resazurin dye based assay; type: functional; details: ATCC 208821, 36 h
Outline: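 Cryptococcus was grown 3 days on YPD agar at 30 °C, suspended, and diluted in YNB broth to 2.5×10^3 CFU/mL. Cells were exposed to 0.008–32 μg/mL compound (final), in duplicate, for 36 h at 35 °C without shaking. Resazurin (0.006% final) was added for a further 3 h. MIC was read from absorbance at OD570–600. Means, n = 2.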

[7] = Cytotoxicity against human HEK293 cells measured after 20 hrs by resazurin dye based fluorescence assay; type: cell-based
Outline: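 HEK293 cells, 5,000/well in DMEM with 10% FBS, were exposed to compound for 20 h at 37 °C, 5% CO2. Resazurin (100 μM final) was added for 3 h, then fluorescence read at ex 560/em 590. Signal was normalised to tamoxifen (74 μg/mL, 0%) and untreated growth (100%), and CC50 came from dose-response fitting. Top dose 32 μg/mL. Means, n = 2.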

L6 = test: Cytotoxicity against rat L6 cells measured after 72 hrs by alamar blue assay; type: cell-based; details: L6, 72 h
Outline: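 Rat L6 myoblasts, 4×10^4/well in RPMI 1640 with L-glutamine and 10% FBS, received seven 3-fold dilutions (90 to 0.123 μg/mL) for 72 h. Alamar Blue was added for 2 h and fluorescence read at ex 536/em 588 nm. Podophyllotoxin served as reference. Means, n = 2.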

Candida albicans = test: Antifungal activity against Candida albicans ATCC 90028 assessed as growth inhibition incubated for 36 hrs by resazurin dye based assay; type: functional; details: ATCC 90028, 36 h
Outline: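 Yeast was grown 3 days on YPD agar at 30 °C. Colonies were suspended and diluted in YNB broth to 2.5×10^3 CFU/mL, then added to two-fold compound dilutions (0.008–32 μg/mL final), in duplicate. Plates stood 36 h at 35 °C without shaking. Means, n = 2.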

Pseudomonas aeruginosa [8] = test: Potentiation of doxycycline-induced antibacterial activity against Pseudomonas aeruginosa ATCC 27853 assessed as concentration required to restore 2 ug/ml doxycycline activity measured after 18 hrs; type: functional
Outline: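 Inoculum was 5×10^5 CFU in MHB with two-fold serial dilutions of adjuvant plus fixed doxycycline at 2 μg/mL. […] Repeated independently in triplicate.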

[9] = tested on: Staphylococcus intermedius; test: Antibacterial activity against Staphylococcus intermedius 1051997 assessed as growth inhibition incubated for 18 hrs by broth dilution method; type: functional; details: Staphylococcus intermedius, 1051997, 18 h; outline: as §1
Staphylococcus aureus = test: Antibacterial activity against Staphylococcus aureus ATCC 25923 assessed as growth inhibition incubated for 18 hrs by broth dilution method; type: functional; details: ATCC 25923, 18 h; outline: as §1

Row | SMILES | MIC (Klebsiella pneumoniae [1]) [µM] | MIC (Pseudomonas aeruginosa [2]) [µM] | MIC (Escherichia coli) [µM] | MIC (Acinetobacter baumannii [3]) [µM] | MIC (Klebsiella pneumoniae [4]) [µM] | MIC (Acinetobacter baumannii [5]) [µM] | hemolysis at 1 h, 50 µM [6] [%] | MIC (Cryptococcus neoformans) [µM] | CC50 at 20 h [7] [µM] | IC50 (L6) [µM] | MIC (Candida albicans) [µM] | Activity (Pseudomonas aeruginosa [8]) [µM] | MIC [9] [µM] | MIC (Staphylococcus aureus) [µM]
1 | CCn1cc(C(=O)O)c(=O)c2ccc(C)nc21 [NALIDIXIC ACID] | 100 (≈ 23.2 µg/mL) | > 200 | > 200 | > 200 |  |  |  |  |  |  |  |  |  | 
2 | C[C@H]1c2cccc(O)c2C(=O)C2=C(O)[C@]3(O)C(=O)C(C(N)=O)=C(O)[C@@H](N(C)C)[C@@H]3[C@@H](O)[C@@H]21 [DOXYCYCLINE] | 25 (≈ 11.1 µg/mL) | 90 (≈ 40 µg/mL) | 25 (≈ 11.1 µg/mL) | 12.5 (≈ 5.56 µg/mL) |  |  |  |  |  |  |  |  |  | 
3 | Cc1cccc2c(C(=O)C(=O)NCCCNCCCCNCCCNC(=O)C(=O)c3c[nH]c4c(C)cccc34)c[nH]c12.O=C(O)C(F)(F)F.O=C(O)C(F)(F)F |  | > 200 | > 200 |  | > 40 | > 40 | 0.1 | 10 | > 40 | 59.6 | > 40 | 6.25 | 12.5 | 25
4 | N#Cc1ccc2[nH]cc(C(=O)C(=O)NCCCNCCCCNCCCNC(=O)C(=O)c3c[nH]c4ccc(C#N)cc34)c2c1.O=C(O)C(F)(F)F.O=C(O)C(F)(F)F |  | > 200 | > 200 |  | > 38.9 | > 38.9 | 0 | 38.9 | > 38.9 | 37.1 | > 38.9 | 50 | > 200 | 100
5 | O=C(NCCCNCCCCNCCCNC(=O)C(=O)c1c[nH]c2cccc(F)c12)C(=O)c1c[nH]c2cccc(F)c12 |  | 140 (≈ 81.3 µg/mL) | 100 (≈ 58.1 µg/mL) |  | > 55.1 | > 55.1 | 0.3 | > 55.1 | > 55 | 167 | > 55.1 | 35 | 35 (≈ 20.3 µg/mL) | > 70
6 | CC[C@H]1OC(=O)[C@H](C)[C@@H](O[C@H]2C[C@@](C)(OC)[C@@H](O)[C@H](C)O2)[C@H](C)[C@@H](O[C@@H]2O[C@H](C)C[C@H](N(C)C)[C@H]2O)[C@](C)(O)C[C@@H](C)C(=O)[C@H](C)[C@@H](O)[C@]1(C)O [ERYTHROMYCIN] | > 200 | > 200 | > 200 | 200 (≈ 147 µg/mL) |  |  |  |  |  |  |  |  |  | 
7 | COC(=O)c1ccc2c(C(=O)C(=O)NCCCNCCCCNCCCNC(=O)C(=O)c3c[nH]c4cc(C(=O)OC)ccc34)c[nH]c2c1.O=C(O)C(F)(F)F.O=C(O)C(F)(F)F |  | > 200 | > 200 |  | > 36 | > 36 | 0.6 | 9 | > 36 | 63.6 | > 36 | 25 | 12.5 | > 200
8 | N#Cc1ccc2c(C(=O)C(=O)NCCCNCCCCNCCCNC(=O)C(=O)c3c[nH]c4cc(C#N)ccc34)c[nH]c2c1.O=C(O)C(F)(F)F.O=C(O)C(F)(F)F |  | > 200 | 200 |  | > 38.9 | > 38.9 | 0 | 38.9 | > 38.9 | 46.9 | > 38.9 | 50 | 25 | 100
9 | COc1ccc2c(C(=O)C(=O)NCCCNCCCCNCCCNC(=O)C(=O)c3c[nH]c4cc(OC)ccc34)c[nH]c2c1 |  | > 100 | > 100 |  | > 38.4 | > 38.4 | 0 | 19.2 (≈ 11.6 µg/mL) | > 38.4 | 54 | > 38.4 | 50 | > 100 | > 100
10 | O=C(NCCCNCCCCNCCCNC(=O)C(=O)c1c[nH]c2cc(F)ccc12)C(=O)c1c[nH]c2cc(F)ccc12.O=C(O)C(F)(F)F.O=C(O)C(F)(F)F |  | > 200 | > 200 |  | > 39.6 | > 39.6 | 0.3 | 19.8 | 12.5 | 69.1 | > 39.6 | 25 | > 200 | 100
11 | COC(=O)c1cccc2c(C(=O)C(=O)NCCCNCCCCNCCCNC(=O)C(=O)c3c[nH]c4c(C(=O)OC)cccc34)c[nH]c12.O=C(O)C(F)(F)F.O=C(O)C(F)(F)F |  | 200 | 200 |  | > 36 | > 36 | 15 | 9 | 3.78 | 34.4 | > 36 | 6.25 | > 200 | 25
12 | Cc1ccc2[nH]cc(C(=O)C(=O)NCCCNCCCCNCCCNC(=O)C(=O)c3c[nH]c4ccc(C)cc34)c2c1.O=C(O)C(F)(F)F.O=C(O)C(F)(F)F |  | 100 | 200 |  | > 40 | > 40 | 0.3 | 10 | > 40 | 63.8 | > 40 | 6.25 | > 200 | 25
13 | O=C(NCCCNCCCCNCCCNC(=O)C(=O)c1c[nH]c2ccc(F)cc12)C(=O)c1c[nH]c2ccc(F)cc12.O=C(O)C(F)(F)F.O=C(O)C(F)(F)F |  | 200 | 200 |  | > 39.6 | > 39.6 | 0 | 9.9 | > 39.6 | 71.1 | > 39.6 | 12.5 | 50 | 25
14 | O=C(N[C@H](CO)[C@H](O)c1ccc([N+](=O)[O-])cc1)C(Cl)Cl [CHLORAMPHENICOL] | 50 (≈ 16.2 µg/mL) | > 200 | > 200 | > 200 |  |  |  |  |  |  |  |  | 3 to 6 (≈ 0.969 to 1.94 µg/mL) | 1.5 to 3 (≈ 0.485 to 0.969 µg/mL)

— ChEMBL document CHEMBL4311975, “Exploration of the antibiotic potentiating activity of indolglyoxylpolyamines” (Eur J Med Chem, 2019)
